From ChEMBL document CHEMBL4138242, “Synthesis and antibacterial evaluation of novel cationic chalcone derivatives possessing broad spectrum antibacterial activity” (Eur J Med Chem, 2018)
Activity calls are given as the source filed them.

Experiments:
Staphylococcus aureus [1] = assay: Antibacterial activity against Staphylococcus aureus ATCC 29213 after 16 to 20 hrs by broth microdilution method; assay type: functional
Outline: (§1)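 Broth microdilution per CLSI. Bacteria grown 4-6 h (about 10⁸ CFU/mL), then diluted to about 10⁶ CFU/mL. Medium: Mueller-Hinton broth, except Luria-Bertani broth for E. coli. Compounds in sterile water, twofold series 256-0.5 µg/mL, mixed 1:1 with inoculum, 37 °C for 16-20 h. MIC is the lowest concentration without visible growth. Duplicate wells; experiment repeated at least twice.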

Enterococcus faecalis = assay: Antibacterial activity against Enterococcus faecalis ATCC 29212 after 16 to 20 hrs by broth microdilution method; assay type: functional; outline: as §1
[2] = Hemolytic activity in sheep RBC after 1 hr; assay type: ADME, cell-based, Ovis aries, Erythrocyte; settings: sheep red blood cells (erythrocytes)
Outline: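 Sheep red blood cells (150 µL suspension) mixed with 50 µL of compound dilutions (5120-10 µg/mL), 1 h at 37 °C, then centrifuged. Supernatant read at 540 nm. Percent hemolysis calculated relative to RBC-only control (0%) and 0.1% Triton X-100 (100%).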

Staphylococcus aureus [3] = assay: Antibacterial activity against methicillin-resistant Staphylococcus aureus clinical isolate 20130911034sau after 16 to 20 hrs by broth microdilution method; assay type: functional
Outline: (§2)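 CLSI broth microdilution in Mueller-Hinton broth. A 4-6 h culture was diluted to about 10⁶ CFU/mL and mixed 1:1 with compound dilutions prepared at 256 to 0.5 µg/mL from aqueous stocks. Plates were incubated at 37 °C for 16-20 h and read visually for MIC. Each concentration was run in duplicate, and the experiment was repeated at least twice. Vancomycin and meropenem were comparators.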

Staphylococcus aureus [4] = assay: Antibacterial activity against methicillin-resistant Staphylococcus aureus clinical isolate 1104060 after 16 to 20 hrs by broth microdilution method; assay type: functional; outline: as §2
Staphylococcus aureus [5] = assay: Antibacterial activity against methicillin-resistant Staphylococcus aureus clinical isolate 1207007 after 16 to 20 hrs by broth microdilution method; assay type: functional; outline: as §2
Klebsiella pneumoniae [6] = assay: Antibacterial activity against drug-resistant carbapenemase producing Klebsiella pneumoniae clinical isolate KP-13-45 after 16 to 20 hrs by broth microdilution method; assay type: functional; outline: as §2
Klebsiella pneumoniae [7] = assay: Antibacterial activity against drug-resistant carbapenemase producing Klebsiella pneumoniae clinical isolate KP-14-4 after 16 to 20 hrs by broth microdilution method; assay type: functional; outline: as §2
Klebsiella pneumoniae [8] = assay: Antibacterial activity against drug-resistant carbapenemase producing Klebsiella pneumoniae clinical isolate KP-13-54 after 16 to 20 hrs by broth microdilution method; assay type: functional; outline: as §2
Klebsiella pneumoniae [9] = assay: Antibacterial activity against drug-resistant carbapenemase producing Klebsiella pneumoniae clinical isolate KP-14-2 after 16 to 20 hrs by broth microdilution method; assay type: functional; outline: as §2
Klebsiella pneumoniae [10] = assay: Antibacterial activity against drug-resistant carbapenemase producing Klebsiella pneumoniae clinical isolate KP-14-5 after 16 to 20 hrs by broth microdilution method; assay type: functional; outline: as §2
Klebsiella pneumoniae [11] = assay: Antibacterial activity against drug-resistant carbapenemase producing Klebsiella pneumoniae clinical isolate KP-13-55 after 16 to 20 hrs by broth microdilution method; assay type: functional; outline: as §2
Escherichia coli [12] = assay: Antibacterial activity against drug-resistant NDM1 producing Escherichia coli clinical isolate EC-13-49 after 16 to 20 hrs by broth microdilution method; assay type: functional; outline: as §2
Escherichia coli [13] = assay: Antibacterial activity against drug-resistant NDM1 producing Escherichia coli clinical isolate Ecl-14-58 after 16 to 20 hrs by broth microdilution method; assay type: functional; outline: as §2
Escherichia coli [14] = assay: Antibacterial activity against drug-resistant NDM1 producing Escherichia coli clinical isolate KP-13-58 after 16 to 20 hrs by broth microdilution method; assay type: functional; outline: as §2
Escherichia coli [15] = assay: Antibacterial activity against drug-resistant NDM1 producing Escherichia coli clinical isolate EC-14-54 after 16 to 20 hrs by broth microdilution method; assay type: functional; outline: as §2
Escherichia coli [16] = assay: Antibacterial activity against drug-resistant NDM1 producing Escherichia coli clinical isolate Ecl-14-59 after 16 to 20 hrs by broth microdilution method; assay type: functional; outline: as §2
Escherichia coli [17] = assay: Antibacterial activity against drug-resistant NDM1 producing Escherichia coli clinical isolate Ecl-14-56 after 16 to 20 hrs by broth microdilution method; assay type: functional; outline: as §2
Escherichia coli [18] = assay: Antibacterial activity against drug-resistant NDM1 producing Escherichia coli clinical isolate SM-15-84 after 16 to 20 hrs by broth microdilution method; assay type: functional; outline: as §2
Escherichia coli [19] = assay: Antibacterial activity against drug-resistant NDM1 producing Escherichia coli clinical isolate CF-13-61 after 16 to 20 hrs by broth microdilution method; assay type: functional; outline: as §2
Staphylococcus aureus [20] = assay: Disruption of 24 hrs cultured Staphylococcus aureus ATCC 29213 biofilm assessed as cell viability in biofilm at 4 ug/ml after 24 hrs by crystal violet staining-based assay (reference value: 15.96 log10CFU/ml); assay type: functional
Staphylococcus aureus [21] = assay: Disruption of 24 hrs cultured Staphylococcus aureus ATCC 29213 biofilm assessed as cell viability in biofilm at 32 ug/ml after 24 hrs by crystal violet staining-based assay (reference value: 15.96 log10CFU/ml); assay type: functional
Escherichia coli [22] = assay: Antibacterial activity against Escherichia coli ATCC 25922 at sub MIC after 20 passages; assay type: functional, organism-based
Outline: (§3)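 The MIC was first measured by broth microdilution. Cells grown at MIC/2 were then carried into a fresh MIC assay after each 24 h, repeated over 20 serial passages. Norfloxacin (S. aureus) and colistin (E. coli) served as control antibiotics. Resistance was defined as a >4-fold rise over the original MIC.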

Staphylococcus aureus [23] = assay: Antibacterial activity against Staphylococcus aureus ATCC 29213 at sub MIC after 20 passages; assay type: functional, organism-based; outline: as §3
Staphylococcus aureus [24] = assay: Ratio of MBC99.9 for methicillin-resistant Staphylococcus aureus in presence of 50% sheep serum to MBC99.9 for methicillin-resistant Staphylococcus aureus ATCC 29213 in presence of 50% sheep plasma; assay type: functional
Outline: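 MRSA at 10⁵ CFU/mL in 50% MHB plus 50% sheep serum, plasma or defibrinated blood; serum and plasma were obtained by centrifugation at 3,500 rpm for 10 min. Aqueous dilutions prepared at 512-4 µg/mL were added 1:3 to the suspension and incubated for 20-24 h at 37 °C. Well contents (20 µL) were plated on MHA for 20-24 h, and MBC was the concentration giving no colonies.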

Escherichia coli [25] = assay: Induction of cytoplasmic membrane depolarization in Escherichia coli ATCC 25922 at 10 to 20 ug/ml measured every 2 mins for 12 mins by DiSC35 dye-based fluorescence assay; assay type: functional, organism-based
Outline: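 Mid-log cells (~10⁸ CFU/mL) were suspended in PBS (S. aureus) or HEPES/glucose/KCl with EDTA (E. coli). They were preloaded with DiSC3(5) for 30 min (S. aureus) or 40 min (E. coli), and baseline fluorescence was read for 8 min. Compound was added to 20 µg/mL final, and fluorescence (ex 622/em 670 nm) was read every 2 min for 12 min. Water served as control.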

Staphylococcus aureus [26] = assay: Induction of inner membrane permeabilization in Staphylococcus aureus ATCC 29213 at 10 to 20 ug/ml measured every 2 mins for 12 mins by propidium iodide staining-based fluorescence assay; assay type: functional, organism-based
Outline: (§4)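 Mid-log cells (~10⁸ CFU/mL) were suspended in PBS (S. aureus) or HEPES/glucose/KCl (E. coli). They were preincubated with propidium iodide for 30 min (S. aureus) or 40 min (E. coli), and baseline fluorescence was read for 8 min. Compound was added to 20 µg/mL final, and fluorescence (ex 535/em 617 nm) was read every 2 min for 12 min.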

Escherichia coli [27] = assay: Induction of inner membrane permeabilization in Escherichia coli ATCC 25922 at 10 to 20 ug/ml measured every 2 mins for 12 mins by propidium iodide staining-based fluorescence assay; assay type: functional, organism-based; outline: as §4

Question: What does the source list for `CCCCCCCC[N+](C)(C)CC(=O)Nc1ccc(C(=O)/C=C/c2ccccc2F)cc1.[Cl-]`?
Answer: MIC (Staphylococcus aureus [1]): 0.5 µg/mL; MIC (Enterococcus faecalis): 1 µg/mL; HC50 at 1 h [2]: 137 µg/mL; MIC (Staphylococcus aureus [3]): 0.5 µg/mL; MIC (Staphylococcus aureus [4]): 8 µg/mL; MIC (Staphylococcus aureus [5]): 0.25 µg/mL; MIC (Klebsiella pneumoniae [6]): 4 µg/mL; MIC (Klebsiella pneumoniae [7]): 4 µg/mL; MIC (Klebsiella pneumoniae [8]): 4 µg/mL; MIC (Klebsiella pneumoniae [9]): 16 µg/mL; MIC (Klebsiella pneumoniae [10]): 4 µg/mL; MIC (Klebsiella pneumoniae [11]): 16 µg/mL; MIC (Escherichia coli [12]): 4 µg/mL; MIC (Escherichia coli [13]): 4 µg/mL; MIC (Escherichia coli [14]): 1 µg/mL; MIC (Escherichia coli [15]): 16 µg/mL; MIC (Escherichia coli [16]): 16 µg/mL; MIC (Escherichia coli [17]): 4 µg/mL; MIC (Escherichia coli [18]): 16 µg/mL; MIC (Escherichia coli [19]): 4 µg/mL; Activity (Staphylococcus aureus [20]): 12.93 log10CFU/ml; Activity (Staphylococcus aureus [21]): 9.59 log10CFU/ml; Activity (Escherichia coli [22]): Active; Activity (Staphylococcus aureus [23]): Active; Ratio (Staphylococcus aureus [24]): 2; Activity (Escherichia coli [25]): Active; Activity (Staphylococcus aureus [26]): Active; Activity (Escherichia coli [27]): Active
